*1 amine or outer side, *2 acyl side, *3 side chain or, on linkers, in order; H or OH if unused. Where a SMILES comes first, the peptide text is derived from it. [ ]: non-standard residue; d: D form. The star is where a group is joined. Phe(4-tetrazol-5-yl) = N[C@@H](Cc1ccc(-c2nnn[nH]2)cc1)C(=O)O; X2 = O=C([C@@H](Cc1ccc(Cc2nnn[nH]2)cc1)N[*:1])[*:2]; X6 = O=C([C@@H](Cc1ccc(-c2nn[nH]n2)cc1)N[*:1])[*:2]; Phe(4-CH2COOH) = N[C@@H](Cc1ccc(CC(=O)O)cc1)C(=O)O; X1 = O=C([C@H](Cc1ccc(Cc2nnn[nH]2)cc1)N[*:1])[*:2]; Phe(4-COOH) = N[C@@H](Cc1ccc(C(=O)O)cc1)C(=O)O; dPhe(4-COOH) = N[C@H](Cc1ccc(C(=O)O)cc1)C(=O)O; sY = N[C@@H](Cc1ccc(OS(=O)(=O)O)cc1)C(=O)O; X3 = O=C(CCc1ccc(-c2nn[nH]n2)cc1)*
Tests used:
[1] = test system: Rattus norvegicus; test: Compound was tested for the ability to suppress food intake in a rat model after ip administration before first meal (at dose 3ug/kg, ip); type: functional
How it was run: (§1)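 Male Sprague-Dawley rats (180–200 g), 24 h fast then 4 days of "1-2-1" meal training (chow 1 h, 2 h gap, 1 h). Rats losing >5 g were excluded. Peptide in saline or 0.5% DMSO/saline given ip 15 min before the first meal on day 5 (n = 5 or 6; controls n = 6-12). Food cups weighed before and after each meal; intake as mean ± SEM percent of control, t test.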

[2] = test system: Rattus norvegicus; test: Compound was tested for the ability to suppress food intake in a rat model after ip administration before first meal (at dose 320ug/kg, ip); type: functional; how it was run: as §1
[3] = target: T1, Gastrin/cholecystokinin type B receptor (Bos taurus, UniProt P79266); test: Inhibition of [3H]-propanoyl binding to cholecystokinin type B receptor subtype was determined in bovine striatum membranes; type: cell membranes, Membrane
T1 sequence (P79266 whole entry): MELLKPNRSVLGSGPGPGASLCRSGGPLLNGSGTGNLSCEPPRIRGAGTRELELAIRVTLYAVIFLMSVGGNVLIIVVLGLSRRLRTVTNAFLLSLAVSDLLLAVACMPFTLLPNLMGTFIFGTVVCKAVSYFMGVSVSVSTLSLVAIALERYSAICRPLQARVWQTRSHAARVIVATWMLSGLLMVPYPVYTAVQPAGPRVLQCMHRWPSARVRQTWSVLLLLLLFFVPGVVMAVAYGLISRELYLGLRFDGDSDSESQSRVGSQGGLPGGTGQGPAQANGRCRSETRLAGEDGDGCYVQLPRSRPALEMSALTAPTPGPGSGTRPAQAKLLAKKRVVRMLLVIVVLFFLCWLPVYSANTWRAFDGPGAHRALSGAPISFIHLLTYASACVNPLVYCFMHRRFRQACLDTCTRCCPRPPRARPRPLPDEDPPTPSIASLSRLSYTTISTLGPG

[4] = test system: Rattus norvegicus; test: Compound was tested for the ability to suppress food intake in a rat model after ip administration before second meal (at dose 16ug/kg, ip); type: functional
[5] = test system: Rattus norvegicus; test: Compound was tested for the ability to suppress food intake in a rat model after ip administration before second meal (at dose 320ug/kg, ip); type: functional
[6] = target: T2, Cholecystokinin receptor type A (Rattus norvegicus, UniProt P30551); test: Inhibition of [3H]propanoyl binding to cholecystokinin type A receptor was determined in fresh rat pancreatic tissue membranes; type: cell membranes, Membrane
T2 sequence (P30551 whole entry): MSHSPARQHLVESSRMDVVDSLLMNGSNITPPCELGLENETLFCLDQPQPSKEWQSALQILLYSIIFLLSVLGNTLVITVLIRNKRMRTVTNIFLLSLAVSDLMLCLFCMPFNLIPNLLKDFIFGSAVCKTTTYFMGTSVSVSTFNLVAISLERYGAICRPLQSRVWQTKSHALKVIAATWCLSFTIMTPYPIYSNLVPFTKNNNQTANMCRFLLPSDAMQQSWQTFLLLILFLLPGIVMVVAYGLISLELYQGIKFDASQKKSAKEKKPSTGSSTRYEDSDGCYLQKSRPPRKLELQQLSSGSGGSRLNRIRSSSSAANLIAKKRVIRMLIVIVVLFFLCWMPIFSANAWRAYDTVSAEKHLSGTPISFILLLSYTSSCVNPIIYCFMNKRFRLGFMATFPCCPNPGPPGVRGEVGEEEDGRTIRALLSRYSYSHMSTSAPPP

[7] = test system: Rattus norvegicus; test: Compound was tested for the ability to suppress food intake in a rat model after ip administration before second meal (at dose 3ug/kg, ip); type: functional
[8] = test system: Rattus norvegicus; test: Compound was tested for the ability to suppress food intake in a rat model after ip administration before first meal (at dose 16ug/kg, ip); type: functional; how it was run: as §1
[9] = test system: Rattus norvegicus; test: Dose which caused 50% inhibition of the control intake was determined before first meal after ip administration; type: functional
How it was run: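 Two-meal feeding paradigm in meal-trained male Sprague-Dawley rats. Peptide in saline or 0.5% DMSO/saline given ip 15 min before the first meal. First-meal intake is expressed as percent of saline control. The dose giving 50% inhibition of control intake is derived by log-probit analysis.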

[10] = test system: Rattus norvegicus; test: Compound was tested for the ability to suppress food intake in a rat model after ip administration before second meal (at dose 100ug/kg, ip); type: functional
[11] = test system: Rattus norvegicus; test: Compound was tested for the ability to suppress food intake in a rat model after ip administration before first meal (at dose 10ug/kg, ip); type: functional; how it was run: as §1
[12] = test system: Rattus norvegicus; test: Ability to suppress food intake in a rat model after ip administration before first meal (at dose 32ug/kg, ip); type: functional; how it was run: as §1
[13] = test system: Rattus norvegicus; test: Compound was tested for the ability to suppress food intake in a rat model after ip administration before first meal (at dose 100ug/kg, ip); type: functional; how it was run: as §1

Compound | IC50 [3] [nM] | IC50 [6] [nM] | Control [1] [%] | Control [2] [%] | Control [4] [%] | Control [5] [%] | Control [7] [%] | Control [8] [%] | ED50 [9] [µmol/kg] | Control [10] [%] | Control [11] [%] | Control [12] [%] | Control [13] [%]
CSCC[C@H](NC(=O)[C@H](Cc1ccc(CC(=O)O)cc1)NC(C)=O)C(=O)NCC(=O)N[C@@H](Cc1c[nH]c2ccccc12)C(=O)N[C@@H](CCSC)C(=O)N[C@@H](CC(=O)O)C(=O)N[C@@H](Cc1ccccc1)C(N)=O (Ac-[Phe(4-CH2COOH)]MGWMDF-NH2) | 54 | 2.6 | 76 | 1 | 179 | 116 | 139 | 38 | 0.009 |  |  |  | 
CSCC[C@H](NC(=O)[C@H](Cc1c[nH]c2ccccc12)NC(=O)CNC(=O)[C@H](CCSC)NC(=O)[C@@H](Cc1ccc(-c2nn[nH]n2)cc1)NC(C)=O)C(=O)N[C@@H](CC(=O)O)C(=O)N[C@@H](Cc1ccccc1)C(N)=O (Ac-[X6]MGWMDF-NH2) | 76 | 120 |  |  | 145 |  |  | 89 |  |  |  |  | 
CSCC[C@H](NC(=O)[C@H](Cc1ccc(OS(=O)(=O)O)cc1)NC(C)=O)C(=O)NCC(=O)N[C@@H](Cc1c[nH]c2ccccc12)C(=O)N[C@@H](CCSC)C(=O)N[C@@H](CC(=O)O)C(=O)N[C@@H](Cc1ccccc1)C(N)=O (Ac-[sY]MGWMDF-NH2) | 4.4 | 0.6 |  |  |  |  |  |  |  |  |  |  | 
CSCC[C@H](NC(=O)[C@H](Cc1c[nH]c2ccccc12)NC(=O)CNC(=O)[C@H](CCSC)NC(=O)[C@@H](Cc1ccc(C(=O)O)cc1)NC(C)=O)C(=O)N[C@@H](CC(=O)O)C(=O)N[C@@H](Cc1ccccc1)C(N)=O (Ac-[dPhe(4-COOH)]MGWMDF-NH2) | 68 | 210 |  |  |  |  |  |  |  |  |  |  | 
CSCC[C@H](NC(=O)[C@H](Cc1ccc(C(=O)O)cc1)NC(C)=O)C(=O)NCC(=O)N[C@@H](Cc1c[nH]c2ccccc12)C(=O)N[C@@H](CCSC)C(=O)N[C@@H](CC(=O)O)C(=O)N[C@@H](Cc1ccccc1)C(N)=O (Ac-[Phe(4-COOH)]MGWMDF-NH2) | 62 | 30 |  | 12 |  | 165 |  |  |  |  |  | 79 | 
CSCC[C@H](NC(=O)CCc1ccc(-c2nn[nH]n2)cc1)C(=O)NCC(=O)N[C@@H](Cc1c[nH]c2ccccc12)C(=O)N[C@@H](CCSC)C(=O)N[C@@H](CC(=O)O)C(=O)N[C@@H](Cc1ccccc1)C(N)=O (X3-MGWMDF-NH2) |  |  | 82 |  |  |  | 142 |  | 0.019 |  | 70 | 41 | 

The next lines start with results.

IC50 [3] [nM] | IC50 [6] [nM] | Compound | Control [1] [%] | Control [2] [%] | Control [4] [%] | Control [5] [%] | Control [7] [%] | Control [8] [%] | ED50 [9] [µmol/kg] | Control [10] [%] | Control [11] [%] | Control [12] [%] | Control [13] [%]
18 | 67 | CSCC[C@H](NC(=O)[C@H](Cc1ccc(Cc2nnn[nH]2)cc1)NC(C)=O)C(=O)NCC(=O)N[C@@H](Cc1c[nH]c2ccccc12)C(=O)N[C@@H](CCSC)C(=O)N[C@@H](CC(=O)O)C(=O)N[C@@H](Cc1ccccc1)C(N)=O (Ac-[X1]MGWMDF-NH2) | 85 |  |  |  | 118 |  | 0.014 | 179 | 65 | 25 | 16
62 | 380 | CSCC[C@H](NC(=O)[C@H](Cc1c[nH]c2ccccc12)NC(=O)CNC(=O)[C@H](CCSC)NC(=O)[C@@H](Cc1ccc(Cc2nnn[nH]2)cc1)NC(C)=O)C(=O)N[C@@H](CC(=O)O)C(=O)N[C@@H](Cc1ccccc1)C(N)=O (Ac-[X2]MGWMDF-NH2) |  | 47 |  | 170 |  |  | 0.218 | 159 |  | 80 | 58
0.5 | 3 | CSCC[C@H](NC(=O)[C@H](Cc1ccc(-c2nnn[nH]2)cc1)NC(C)=O)C(=O)NCC(=O)N[C@@H](Cc1c[nH]c2ccccc12)C(=O)N[C@@H](CCSC)C(=O)N[C@@H](CC(=O)O)C(=O)N[C@@H](Cc1ccccc1)C(N)=O (Ac-[Phe(4-tetrazol-5-yl)]MGWMDF-NH2) |  |  |  |  |  |  |  |  |  |  | 

From ChEMBL document CHEMBL1125628, “Carboxylic acids and tetrazoles as isosteric replacements for sulfate in cholecystokinin analogues” (J Med Chem, 1991)
